According to ChEMBL document CHEMBL4689842, “EUbOPEN Chemogenomics Library wave 1” (2021):
Several values for one entry are separate records, joined by “and”; a condition that tells them apart may be missing. Equal values may be shown once.

System: HEK-293T
Experiment: Multiplex assay against HEK293T;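 as to Population Tubulin-Different-Phenotype (%): share of the cells with healthy nuclei that show this phenotype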
Type: toxicity, cell-based
Conditions: human
Procedure, shortened: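 Hoechst33342, BioTracker Green Microtubule Cytoskeleton Dye, MitoTracker Red and Annexin V Alexa Fluor 680 were added to live cells at seeding, and imaging on a CQ1 microscope at 37°C and 5% CO2 followed compound addition. Gating by CellPathfinder machine learning separated cells into Hoechst high-intensity objects or normal cells, then normal cells into healthy, pyknosed or fragmented nuclei, then pyknosed cells into mitotic or apoptotic. Per cents of healthy-nucleus cells are reported for the tubulin, mitochondrial-mass and membrane-permeability phenotypes.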

[1] = 12 h, 1 µM, compound concentration 1 uM, replicate 1
[2] = 12 h, 1 µM, compound concentration 1 uM, replicate 2
[3] = 24 h, 1 µM, compound concentration 1 uM, replicate 1
[4] = 24 h, 1 µM, compound concentration 1 uM, replicate 2
[5] = 12 h, 10 µM, compound concentration 10 uM, replicate 1
[6] = 12 h, 10 µM, compound concentration 10 uM, replicate 2
[7] = 24 h, 10 µM, compound concentration 10 uM, replicate 1
[8] = 24 h, 10 µM, compound concentration 10 uM, replicate 2

CN([C@@H](Cc1ccc(OS(=O)(=O)c2cccc3cnccc23)cc1)C(=O)N1CCN(c2ccccc2)CC1)S(=O)(=O)c1cccc2cnccc12
Population Apoptotic (%) [1]: 32% and 22%
Population Fragmented Nuclei (%) [1]: 26% and 15%
Population Healthy Nuclei (%) [1]: 31% and 38%
Population Hoechst High Intensity Objects (%) [1]: 18% and 15%
Population Membrane Permeable-Phenotype (%) [1]: 34% and 31%
Population Mitochondria Different-Phenotype (%) [1]: 22%
Population Mitotic Cells (%) [1]: 67% and 77%
Population Normal (%) [1]: 81% and 84%
Population Pyknosed Nuclei (%) [1]: 42% and 46%
Population Tubulin-Different-Phenotype (%) [1]: 77% and 86%
Total Cell Count [1]: 417 and 601
Population Apoptotic (%) [2]: 15% and 13%
Population Fragmented Nuclei (%) [2]: 2% and 3%
Population Healthy Nuclei (%) [2]: 73%
Population Hoechst High Intensity Objects (%) [2]: 3% and 2%
Population Membrane Permeable-Phenotype (%) [2]: 28% and 27%
Population Mitochondria Different-Phenotype (%) [2]: 34% and 43%
Population Mitotic Cells (%) [2]: 84% and 86%
Population Normal (%) [2]: 96% and 97%
Population Pyknosed Nuclei (%) [2]: 23% and 22%
Population Tubulin-Different-Phenotype (%) [2]: 97%
Total Cell Count [2]: 993 and 1067
Population Apoptotic (%) [3]: 39% and 33%
Population Fragmented Nuclei (%) [3]: 22% and 14%
Population Healthy Nuclei (%) [3]: 46% and 51%
Population Hoechst High Intensity Objects (%) [3]: 14% and 13%
Population Membrane Permeable-Phenotype (%) [3]: 20%
Population Mitochondria Different-Phenotype (%) [3]: 50% and 32%
Population Mitotic Cells (%) [3]: 60% and 66%
Population Normal (%) [3]: 85% and 86%
Population Pyknosed Nuclei (%) [3]: 31% and 33%
Population Tubulin-Different-Phenotype (%) [3]: 88% and 94%
Total Cell Count [3]: 402 and 587
Population Apoptotic (%) [4]: 11%
Population Fragmented Nuclei (%) [4]: 9% and 3%
Population Healthy Nuclei (%) [4]: 75% and 68%
Population Hoechst High Intensity Objects (%) [4]: 2% and 5%
Population Membrane Permeable-Phenotype (%) [4]: 25% and 18%
Population Mitochondria Different-Phenotype (%) [4]: 40% and 37%
Population Mitotic Cells (%) [4]: 88%
Population Normal (%) [4]: 97% and 94%
Population Pyknosed Nuclei (%) [4]: 15% and 28%
Population Tubulin-Different-Phenotype (%) [4]: 98% and 96%
Total Cell Count [4]: 1327 and 1023

CCc1cccc(CC)c1NC(=O)c1nn(C)c2c1CCc1cnc(Nc3ccc(N4CCN(C)CC4)cc3OC)nc1-2
Population Apoptotic (%) [1]: 27%
Population Fragmented Nuclei (%) [1]: 14%
Population Healthy Nuclei (%) [1]: 18%
Population Hoechst High Intensity Objects (%) [1]: 18%
Population Membrane Permeable-Phenotype (%) [1]: 11%
Population Mitochondria Different-Phenotype (%) [1]: 32%
Population Mitotic Cells (%) [1]: 72%
Population Normal (%) [1]: 81%
Population Pyknosed Nuclei (%) [1]: 67%
Population Tubulin-Different-Phenotype (%) [1]: 75%
Total Cell Count [1]: 690
Population Apoptotic (%) [2]: 19%
Population Fragmented Nuclei (%) [2]: 2%
Population Healthy Nuclei (%) [2]: 54%
Population Hoechst High Intensity Objects (%) [2]: 7%
Population Membrane Permeable-Phenotype (%) [2]: 5%
Population Mitochondria Different-Phenotype (%) [2]: 69%
Population Mitotic Cells (%) [2]: 80%
Population Normal (%) [2]: 92%
Population Pyknosed Nuclei (%) [2]: 42%
Population Tubulin-Different-Phenotype (%) [2]: 97%
Total Cell Count [2]: 922
Population Apoptotic (%) [5]: 19%
Population Fragmented Nuclei (%) [5]: 11%
Population Healthy Nuclei (%) [5]: 64%
Population Hoechst High Intensity Objects (%) [5]: 14%
Population Membrane Permeable-Phenotype (%) [5]: 13%
Population Mitochondria Different-Phenotype (%) [5]: 12%
Population Mitotic Cells (%) [5]: 80%
Population Normal (%) [5]: 85%
Population Pyknosed Nuclei (%) [5]: 24%
Population Tubulin-Different-Phenotype (%) [5]: 54%
Total Cell Count [5]: 730
Population Apoptotic (%) [6]: 5%
Population Fragmented Nuclei (%) [6]: 3%
Population Healthy Nuclei (%) [6]: 89%
Population Hoechst High Intensity Objects (%) [6]: 2%
Population Membrane Permeable-Phenotype (%) [6]: 8%
Population Mitochondria Different-Phenotype (%) [6]: 24%
Population Mitotic Cells (%) [6]: 94%
Population Normal (%) [6]: 97%
Population Pyknosed Nuclei (%) [6]: 6%
Population Tubulin-Different-Phenotype (%) [6]: 57%
Total Cell Count [6]: 1395
Population Apoptotic (%) [3]: 39%
Population Fragmented Nuclei (%) [3]: 18%
Population Healthy Nuclei (%) [3]: 17%
Population Hoechst High Intensity Objects (%) [3]: 13%
Population Membrane Permeable-Phenotype (%) [3]: 11%
Population Mitochondria Different-Phenotype (%) [3]: 41%
Population Mitotic Cells (%) [3]: 60%
Population Normal (%) [3]: 86%
Population Pyknosed Nuclei (%) [3]: 63%
Population Tubulin-Different-Phenotype (%) [3]: 68%
Total Cell Count [3]: 683
Population Fragmented Nuclei (%) [4]: 3%
Population Healthy Nuclei (%) [4]: 27%
Population Hoechst High Intensity Objects (%) [4]: 12%
Population Membrane Permeable-Phenotype (%) [4]: 3%
Population Mitochondria Different-Phenotype (%) [4]: 92%
Population Normal (%) [4]: 87%
Population Pyknosed Nuclei (%) [4]: 68%
Population Tubulin-Different-Phenotype (%) [4]: 89%
Total Cell Count [4]: 901
Population Apoptotic (%) [7]: 27%
Population Fragmented Nuclei (%) [7]: 11%
Population Healthy Nuclei (%) [7]: 77%
Population Hoechst High Intensity Objects (%) [7]: 8%
Population Membrane Permeable-Phenotype (%) [7]: 20%
Population Mitochondria Different-Phenotype (%) [7]: 9%
Population Mitotic Cells (%) [7]: 72%
Population Normal (%) [7]: 91%
Population Pyknosed Nuclei (%) [7]: 10%
Population Tubulin-Different-Phenotype (%) [7]: 65%
Total Cell Count [7]: 803
Population Apoptotic (%) [8]: 11%
Population Fragmented Nuclei (%) [8]: 8%
Population Healthy Nuclei (%) [8]: 88%
Population Hoechst High Intensity Objects (%) [8]: 3%
Population Membrane Permeable-Phenotype (%) [8]: 13%
Population Mitotic Cells (%) [8]: 88%
Population Normal (%) [8]: 96%
Population Pyknosed Nuclei (%) [8]: 3%
Population Tubulin-Different-Phenotype (%) [8]: 62%
Total Cell Count [8]: 1777
